Columns and labels:
[1] = Inhibition of N-type calcium channel in human IMR-32 cells by FLIPR calcium imaging assay; type: cell-based
Summary of the method: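 FLIPR calcium imaging in IMR-32 human neuroblastoma cells with nitrendipine present to block endogenous L-type channels; IC50 determined in duplicate in one experiment, advanced compounds tested in several repeat assays.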

CYP3A4 [2] = molecular target: T1, CYP3A4 (Homo sapiens, UniProt P08684); experiment: Time-dependent inhibition of CYP3A4 in human liver microsomes assessed as residual enzyme activity using midazolam as substrate preincubated for 30 mins by fluorescence-based assay; conditions: probe midazolam
T1 sequence (P08684 whole entry): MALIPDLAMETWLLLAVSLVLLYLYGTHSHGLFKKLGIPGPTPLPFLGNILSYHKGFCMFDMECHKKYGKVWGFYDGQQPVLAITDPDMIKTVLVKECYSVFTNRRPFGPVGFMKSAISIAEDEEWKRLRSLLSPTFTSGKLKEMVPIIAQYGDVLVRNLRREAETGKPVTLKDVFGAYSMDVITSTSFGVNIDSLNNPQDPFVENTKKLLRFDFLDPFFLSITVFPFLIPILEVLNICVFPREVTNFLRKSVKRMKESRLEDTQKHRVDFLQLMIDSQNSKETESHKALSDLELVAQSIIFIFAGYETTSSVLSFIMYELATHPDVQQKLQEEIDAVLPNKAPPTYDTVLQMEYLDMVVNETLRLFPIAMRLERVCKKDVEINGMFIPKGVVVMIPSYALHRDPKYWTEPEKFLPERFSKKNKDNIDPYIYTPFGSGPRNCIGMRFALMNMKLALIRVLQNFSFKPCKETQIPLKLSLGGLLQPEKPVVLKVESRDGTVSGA

CYP3A4 [3] = molecular target: T1, CYP3A4; experiment: Reversible inhibition of CYP3A4 in human liver microsomes assessed as residual enzyme activity using midazolam as substrate by fluorescence-based assay; conditions: probe midazolam
Cytochrome P450 2D6 = Cytochrome P450 2D6 (Homo sapiens, UniProt P10635); experiment: Inhibition of CYP2D6 (unknown origin) by fluorescence-based assay
Chain of Cytochrome P450 2D6 (P10635 whole entry): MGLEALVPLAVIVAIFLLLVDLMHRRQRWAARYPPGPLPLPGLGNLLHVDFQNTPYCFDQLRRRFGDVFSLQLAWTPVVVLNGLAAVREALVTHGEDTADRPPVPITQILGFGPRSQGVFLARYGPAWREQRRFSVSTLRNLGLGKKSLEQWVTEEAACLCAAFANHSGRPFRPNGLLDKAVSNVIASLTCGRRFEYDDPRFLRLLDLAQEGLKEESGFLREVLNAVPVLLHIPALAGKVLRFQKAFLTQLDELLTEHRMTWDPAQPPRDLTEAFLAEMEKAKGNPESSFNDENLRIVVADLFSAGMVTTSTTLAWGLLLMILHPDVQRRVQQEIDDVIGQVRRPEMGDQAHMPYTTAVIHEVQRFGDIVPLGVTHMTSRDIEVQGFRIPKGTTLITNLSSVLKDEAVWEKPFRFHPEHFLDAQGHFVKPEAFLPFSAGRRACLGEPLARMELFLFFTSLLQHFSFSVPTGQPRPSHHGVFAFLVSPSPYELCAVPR

Cytochrome P450 2C9 = Cytochrome P450 2C9 (Homo sapiens, UniProt P11712); experiment: Inhibition of CYP2C9 (unknown origin) by fluorescence-based assay; type: ADME
Chain of Cytochrome P450 2C9 (P11712 whole entry): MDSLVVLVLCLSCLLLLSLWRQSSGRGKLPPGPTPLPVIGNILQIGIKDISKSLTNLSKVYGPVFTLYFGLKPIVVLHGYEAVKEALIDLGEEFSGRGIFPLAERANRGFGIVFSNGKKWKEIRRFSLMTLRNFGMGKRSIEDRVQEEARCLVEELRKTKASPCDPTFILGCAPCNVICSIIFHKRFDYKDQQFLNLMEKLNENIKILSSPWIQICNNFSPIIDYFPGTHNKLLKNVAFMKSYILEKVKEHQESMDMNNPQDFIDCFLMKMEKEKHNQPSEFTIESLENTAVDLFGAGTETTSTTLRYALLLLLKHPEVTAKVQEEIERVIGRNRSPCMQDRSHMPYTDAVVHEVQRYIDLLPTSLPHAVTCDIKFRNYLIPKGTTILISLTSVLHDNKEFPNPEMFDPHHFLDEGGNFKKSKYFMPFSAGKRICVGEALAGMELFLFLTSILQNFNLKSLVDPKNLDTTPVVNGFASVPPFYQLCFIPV
Summary of the method: (§1)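 Fluorescence-based assay with fluorogenic substrate, as for CYP1A2 and 2D6; IC50 determined.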

[4] = Clearance in human liver microsomes; type: ADME; conditions: read-out: CLH
[5] = molecular target: Voltage-gated L-type calcium channel (Homo sapiens, UniProt Q13936+Q13698+Q01668+O60840); experiment: Inhibition of L-type calcium channel in human IMR-32 cells by FLIPR calcium imaging assay; type: cell-based
Mus musculus = experiment: Antinociceptive activity in ddY mouse at 100 mg/kg, po by formalin test; type: functional
Rattus norvegicus = experiment: Analgesic activity in po dosed Sprague-Dawley rat L5/L6 SNL model assessed as reduction of mechanical allodynia; type: functional
Summary of the method: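 Male Sprague-Dawley rats, L5/L6 spinal nerve ligation model; drug suspended/diluted in 0.5% methylcellulose, given orally at 0.3–10 mg/kg (dose as free form).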

Cytochrome P450 2C19 = Cytochrome P450 2C19 (Homo sapiens, UniProt P33261); experiment: Inhibition of CYP2C19 (unknown origin) by fluorescence-based assay; type: ADME; summary of the method: as §1
Chain of Cytochrome P450 2C19 (P33261 whole entry): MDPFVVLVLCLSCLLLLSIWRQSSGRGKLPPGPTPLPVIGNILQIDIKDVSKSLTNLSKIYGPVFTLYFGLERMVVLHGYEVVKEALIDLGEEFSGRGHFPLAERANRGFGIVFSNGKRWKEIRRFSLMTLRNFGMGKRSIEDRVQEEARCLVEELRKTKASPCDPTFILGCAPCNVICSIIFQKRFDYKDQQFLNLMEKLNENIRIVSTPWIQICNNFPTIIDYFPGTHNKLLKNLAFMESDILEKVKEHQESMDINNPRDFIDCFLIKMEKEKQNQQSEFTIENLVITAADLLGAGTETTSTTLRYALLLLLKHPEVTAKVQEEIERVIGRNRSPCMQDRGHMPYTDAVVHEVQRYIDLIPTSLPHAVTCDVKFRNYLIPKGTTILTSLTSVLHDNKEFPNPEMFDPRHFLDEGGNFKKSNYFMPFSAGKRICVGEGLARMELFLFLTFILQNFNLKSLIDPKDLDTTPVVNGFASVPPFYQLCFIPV

SMILES | IC50 [1] | activity at 30 min (CYP3A4 [2]) | activity (CYP3A4 [3]) | IC50 (Cytochrome P450 2D6) | IC50 (Cytochrome P450 2C9) | CLint scaled [4] | IC50 [5] | IC50 (Cytochrome P450 2C19) | inhibition in vivo at 100 mg/kg (Mus musculus) | ED50 (Rattus norvegicus)
COc1cccc2c1CCN(C(=O)CNC[C@@H](C)O)C2C1CCCCC1 (stereo partly specified) | 2000 nM | 63% | 107% | < 780 nM |  |  |  |  |  | 
COc1cccc2c1[C@@H](c1ccccc1)N(C(=O)CNC[C@@H](C)O)CC2 | 3300 nM | 91% | 110% |  |  |  |  |  |  | 
Cc1ccc2c(c1)C(C1CCCCC1)N(C(=O)CNC[C@@H](C)O)CC2 (stereo partly specified) | 1700 nM |  |  |  |  |  |  |  |  | 
C[C@H](O)CNCC(=O)N1CCc2ccccc2C1C1CCCCC1 (stereo partly specified) | 1500 nM | 91% | 96% | 1600 nM |  |  |  |  | 0% | 
C[C@@H](O)CNCC(=O)N1CCc2ccc(F)cc2C1C1CCCCC1 (stereo partly specified) | 2300 nM | 80% | 109% | 1300 nM |  |  |  |  |  | 
C[C@@H](O)CNCC(=O)N1CCc2cc(C(N)=O)ccc2C1C1CCCCC1 (stereo partly specified) | > 10000 nM |  |  |  |  |  |  |  |  | 
CC(C)(O)CNCC(=O)N1CCc2ccccc2C1C1CCCCC1 (stereo unspecified) | 1700 nM |  |  |  |  |  |  |  | 7.7% | 
C[C@@H](O)CNCC(=O)N1CCc2ccccc2[C@@H]1C1CCCCC1 | 1700 nM | 87% | 105% | 1400 nM |  |  |  |  | 55% | 
C[C@@H](O)CNCC(=O)N1CCc2ccc(C#N)cc2C1C1CCCCC1 (stereo partly specified) | 2600 nM |  |  |  |  |  |  |  |  | 
CC[C@@H](O)CNCC(=O)N1CCc2ccccc2C1C1CCCCC1 (stereo partly specified) | 1500 nM | 88% | 87% | 1000 nM |  |  |  |  | 19% | 
C[C@@H](O)CNCC(=O)N1CCc2cc(F)ccc2C1C1CCCCC1 (stereo partly specified) | 1600 nM | 91% | 92% | 1600 nM |  |  |  |  |  | 
O=C(CNCC1(O)CCCCC1)N1CCc2ccccc2C1C1CCCCC1 (stereo unspecified) |  |  |  |  |  |  |  |  | 62% | 
C[C@@H](O)CNCC(=O)N1CCc2ccccc2[C@@H]1c1ccccc1 | 2400 nM | 94% | 98% | 2200 nM |  |  |  |  |  | 
Cc1ccc2c(c1)CCN(C(=O)CNC[C@@H](C)O)C2C1CCCCC1 (stereo partly specified) | 2400 nM |  |  |  |  |  |  |  |  | 
CC[C@H](O)CNCC(=O)N1CCc2ccccc2C1C1CCCCC1 (stereo partly specified) | 1900 nM | 83% | 81% | < 300 nM |  |  |  |  | 27% | 
COc1ccc2c(c1)C(C1CCCCC1)N(C(=O)CNC[C@@H](C)O)CC2 (stereo partly specified) | 1600 nM | 83% | 97% | 3700 nM |  |  |  |  |  | 
C[C@@H](O)CNCC(=O)N1CCc2ccccc2C1C1CCCCC1 (stereo partly specified) | 2000 nM | 95% | 92% | 1100 nM |  |  |  |  | 39% | 
C[C@@H](O)CNCC(=O)N1CCc2cccc(F)c2C1C1CCCCC1 (stereo partly specified) | 2500 nM |  |  |  |  |  |  |  |  | 
COc1ccc2c(c1)CCN(C(=O)CNC[C@@H](C)O)C2C1CCCCC1 (stereo partly specified) | 1900 nM | 97% | 93% | < 780 nM |  |  |  |  |  | 
C[C@@H](O)CNCC(=O)N1CCc2cc(C#N)ccc2C1C1CCCCC1 (stereo partly specified) | 3100 nM |  |  |  |  |  |  |  |  | 

More lines, in order of falling IC50 [1], values ahead:

IC50 [1] | activity at 30 min (CYP3A4 [2]) | activity (CYP3A4 [3]) | IC50 (Cytochrome P450 2D6) | IC50 (Cytochrome P450 2C9) | CLint scaled [4] | IC50 [5] | IC50 (Cytochrome P450 2C19) | SMILES | inhibition in vivo at 100 mg/kg (Mus musculus) | ED50 (Rattus norvegicus)
1400 nM | 90% | 94% |  | > 50000 nM | 45.9 mL/min/kg | > 10000 nM | > 50000 nM | COc1cccc2c1[C@H](c1ccccc1)N(C(=O)CNC[C@@H](C)O)CC2 | 77% | 2.8 mg/kg
1400 nM | 33% | 65% | 68 nM |  |  |  |  | CC(C)(C)[C@@H](CO)NCC(=O)N1CCc2ccccc2C1C1CCCCC1 (stereo partly specified) | 40% | 
1400 nM | 58% | 85% | 30200 nM |  |  |  |  | COc1cccc2c1C(C1CCCCC1)N(C(=O)CNC[C@@H](C)O)CC2 (stereo partly specified) |  | 
1300 nM | 89% | 100% | 5600 nM |  |  |  |  | Cc1cccc2c1C(c1ccccc1)N(C(=O)CNC[C@@H](C)O)CC2 (stereo partly specified) |  | 
1300 nM | 43% | 88% | 1900 nM |  |  |  |  | CC(C)c1ccc2c(c1)C(C1CCCCC1)N(C(=O)CNC[C@@H](C)O)CC2 (stereo partly specified) |  | 
1200 nM | 49% | 95% | < 390 nM |  |  |  |  | C[C@@H](O)CNCC(=O)N1CCc2c(F)cccc2C1C1CCCCC1 (stereo partly specified) |  | 
1100 nM | 46% | 69% | 44 nM |  |  |  |  | CC(C)C[C@@H](CO)NCC(=O)N1CCc2ccccc2C1C1CCCCC1 (stereo partly specified) | 32% | 
1000 nM | 95% | 103% | 1300 nM |  |  |  |  | C[C@@H](O)CNCC(=O)N1CCc2cccc(F)c2C1c1ccccc1 (stereo partly specified) |  | 
1000 nM |  |  | < 390 nM |  |  |  |  | O=C(CNCC1(O)CCCCC1)N1CCc2ccccc2[C@@H]1c1ccccc1 |  | 
890 nM | 65% | 85% | 1300 nM |  |  |  |  | CCc1ccc2c(c1)C(C1CCCCC1)N(C(=O)CNC[C@@H](C)O)CC2 (stereo partly specified) |  | 
